Values after ≈ are worked out from the molar mass of the structure shown.
Experiments:
[1] = tested on: Streptococcus sp. 'group A'; assay: Antibacterial activity against Beta-hemolytic Streptococcus group A by CLSI broth microdilution method; assay type: functional
How it was run: (§1)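 Clinical isolates from skin/soft tissue, bloodstream and respiratory specimens were tested by broth microdilution per CLSI M7-A7 and M100-S18, with quality controls. Values are the number of isolates inhibited at each concentration, or MIC / percent susceptible. Highest concentration tested was 8 µg/ml for iclaprim and trimethoprim-sulfamethoxazole, and 64 µg/ml for trimethoprim.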

Enterococcus faecalis [2] = assay: Antibacterial activity against Enterococcus faecalis assessed as inhibition of bacterial growth at 2 ug/ml by CLSI broth microdilution method; assay type: functional; how it was run: as §1
[3] = tested on: Streptococcus sp. 'group A'; assay: Antibacterial activity against Beta-hemolytic Streptococcus group A assessed as inhibition of bacterial growth at 0.015 ug/ml by CLSI broth microdilution method; assay type: functional; how it was run: as §1
[4] = tested on: Streptococcus sp. 'group B'; assay: Antibacterial activity against Beta-hemolytic Streptococcus group B by CLSI broth microdilution method; assay type: functional; how it was run: as §1
[5] = tested on: Streptococcus sp. 'group B'; assay: Antibacterial activity against Beta-hemolytic Streptococcus group B assessed as inhibition of bacterial growth at 4 ug/ml by CLSI broth microdilution method; assay type: functional; how it was run: as §1
Staphylococcus aureus [6] = assay: Antibacterial activity against Methicillin-sensitive Staphylococcus aureus assessed as inhibition of bacterial growth at 2 ug/ml by CLSI broth microdilution method; assay type: functional
Enterococcus faecalis [7] = assay: Antibacterial activity against Enterococcus faecalis assessed as inhibition of bacterial growth at […] by CLSI broth microdilution method; assay type: functional
[8] = tested on: Streptococcus sp. 'group B'; assay: Antibacterial activity against Beta-hemolytic Streptococcus group B assessed as inhibition of bacterial growth at 0.03 ug/ml by CLSI broth microdilution method; assay type: functional; how it was run: as §1
Staphylococcus aureus [9] = assay: Antibacterial activity against Methicillin-resistant Staphylococcus aureus assessed as inhibition of bacterial growth at 8 ug/ml by CLSI broth microdilution method; assay type: functional
How it was run: (§2)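 Recent clinical isolates from skin/soft tissue, bloodstream and respiratory specimens. Tested by broth microdilution per CLSI M7-A7 and M100-S18, with the appropriate quality controls. The thymidine content of the test medium was assessed to rule out artifactual inhibition.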

Enterococcus faecium [10] = assay: Antibacterial activity against Enterococcus faecium assessed as inhibition of bacterial growth at […] by CLSI broth microdilution method; assay type: functional
Enterococcus faecium [11] = assay: Antibacterial activity against Enterococcus faecium by CLSI broth microdilution method; assay type: functional
Enterococcus faecium [12] = assay: Antibacterial activity against Enterococcus faecium assessed as inhibition of bacterial growth at 0.5 ug/ml by CLSI broth microdilution method; assay type: functional
[13] = tested on: Streptococcus sp. 'group A'; assay: Antibacterial activity against Beta-hemolytic Streptococcus group A assessed as inhibition of bacterial growth at 1 ug/ml by CLSI broth microdilution method; assay type: functional; how it was run: as §1
Enterococcus faecalis [14] = assay: Antibacterial activity against Enterococcus faecalis assessed as inhibition of bacterial growth at 0.015 ug/ml by CLSI broth microdilution method; assay type: functional; how it was run: as §1
Staphylococcus aureus [15] = assay: Antibacterial activity against Methicillin-sensitive Staphylococcus aureus assessed as inhibition of bacterial growth at 0.015 ug/ml by CLSI broth microdilution method; assay type: functional
Enterococcus faecalis [16] = assay: Antibacterial activity against Enterococcus faecalis assessed as inhibition of bacterial growth at <= 0.008 ug/ml by CLSI broth microdilution method; assay type: functional; how it was run: as §1
Enterococcus faecalis [17] = assay: Antibacterial activity against Enterococcus faecalis by CLSI broth microdilution method; assay type: functional
[18] = tested on: Streptococcus sp. 'group B'; assay: Antibacterial activity against Beta-hemolytic Streptococcus group B assessed as inhibition of bacterial growth at <= 0.008 ug/ml by CLSI broth microdilution method; assay type: functional; how it was run: as §1
Enterococcus faecium [19] = assay: Antibacterial activity against Enterococcus faecium assessed as inhibition of bacterial growth at 4 ug/ml by CLSI broth microdilution method; assay type: functional
[20] = tested on: Streptococcus sp. 'group A'; assay: Antibacterial activity against Beta-hemolytic Streptococcus group A assessed as inhibition of bacterial growth at 0.06 ug/ml by CLSI broth microdilution method; assay type: functional; how it was run: as §1
Staphylococcus aureus [21] = assay: Antibacterial activity against Methicillin-resistant Staphylococcus aureus assessed as inhibition of bacterial growth at 0.03 ug/ml by CLSI broth microdilution method; assay type: functional; how it was run: as §2
Staphylococcus aureus [22] = assay: Antibacterial activity against Methicillin-resistant Staphylococcus aureus assessed as inhibition of bacterial growth at […] by CLSI broth microdilution method; assay type: functional; also: tested at 0.25 µg/mL
Enterococcus faecium [23] = assay: Antibacterial activity against Enterococcus faecium assessed as inhibition of bacterial growth at 0.015 ug/ml by CLSI broth microdilution method; assay type: functional; how it was run: as §1
Enterococcus faecium [24] = assay: Antibacterial activity against Enterococcus faecium assessed as inhibition of bacterial growth at <= 0.008 ug/ml by CLSI broth microdilution method; assay type: functional
Staphylococcus aureus [25] = assay: Antibacterial activity against Methicillin-resistant Staphylococcus aureus assessed as inhibition of bacterial growth at <= 0.008 ug/ml by CLSI broth microdilution method; assay type: functional; how it was run: as §2
Staphylococcus aureus [26] = assay: Antibacterial activity against Methicillin-sensitive Staphylococcus aureus assessed as inhibition of bacterial growth at 4 ug/ml by CLSI broth microdilution method; assay type: functional
[27] = tested on: Streptococcus sp. 'group B'; assay: Antibacterial activity against Beta-hemolytic Streptococcus group B assessed as inhibition of bacterial growth at 0.015 ug/ml by CLSI broth microdilution method; assay type: functional; how it was run: as §1
Staphylococcus aureus [28] = assay: microbe, parasite or virus in culture; conditions: read-out: INH
Enterococcus faecium [29] = assay: microbe, parasite or virus in culture; conditions: read-out: INH
Staphylococcus aureus [30] = assay: Antibacterial activity against Methicillin-sensitive Staphylococcus aureus assessed as resistant isolates by CLSI broth microdilution method; assay type: functional
[31] = tested on: Streptococcus sp. 'group B'; assay: microbe, parasite or virus in culture; conditions: read-out: INH
Staphylococcus aureus [32] = assay: Antibacterial activity against Methicillin-resistant Staphylococcus aureus assessed as resistant isolates by CLSI broth microdilution method; assay type: functional
Staphylococcus aureus [33] = assay: Antibacterial activity against Methicillin-sensitive Staphylococcus aureus assessed as susceptible isolates by CLSI broth microdilution method; assay type: functional
Enterococcus faecalis [34] = assay: microbe, parasite or virus in culture; conditions: read-out: INH
[35] = tested on: Streptococcus sp. 'group B'; assay: microbe, parasite or virus in culture; conditions: read-out: INH; remark: listed apart in the source
Staphylococcus aureus [36] = assay: microbe, parasite or virus in culture; conditions: read-out: INH; remark: listed apart in the source
Enterococcus faecalis [37] = assay: microbe, parasite or virus in culture; conditions: read-out: INH; remark: listed apart in the source
Staphylococcus aureus [38] = assay: microbe, parasite or virus in culture; conditions: read-out: INH; remark: listed apart in the source
[39] = tested on: Streptococcus sp. 'group A'; assay: microbe, parasite or virus in culture; conditions: read-out: INH
Enterococcus faecium [40] = assay: microbe, parasite or virus in culture; conditions: read-out: INH; remark: listed apart in the source
[41] = tested on: Streptococcus sp. 'group A'; assay: microbe, parasite or virus in culture; conditions: read-out: INH; remark: listed apart in the source
Staphylococcus aureus [42] = assay: microbe, parasite or virus in culture; conditions: read-out: INH; remark: listed apart in the source
Staphylococcus aureus [43] = assay: Antibacterial activity against Methicillin-resistant Staphylococcus aureus assessed as susceptible isolates by CLSI broth microdilution method; assay type: functional

SMILES	MIC50 [1] [µg/mL]	MIC90 [1] [µg/mL]	inhibition at 2 µg/mL (Enterococcus faecalis [2]) [%]	MIC50 [4] [µg/mL]	MIC90 [4] [µg/mL]	inhibition at 4 µg/mL [5] [%]	inhibition at 2 µg/mL (Staphylococcus aureus [6]) [%]	inhibition at […] (Enterococcus faecalis [7]) [%]	inhibition at 0.03 µg/mL [8] [%]	inhibition at 8 µg/mL (Staphylococcus aureus [9]) [%]	inhibition at […] (Enterococcus faecium [10]) [%]	MIC50 (Enterococcus faecium [11]) [µg/mL]	MIC90 (Enterococcus faecium [11]) [µg/mL]	inhibition at 0.5 µg/mL (Enterococcus faecium [12]) [%]	inhibition at 1 µg/mL [13] [%]	MIC50 (Enterococcus faecalis [17]) [µg/mL]	MIC90 (Enterococcus faecalis [17]) [µg/mL]	inhibition at 4 µg/mL (Enterococcus faecium [19]) [%]	inhibition at 0.06 µg/mL [20] [%]	inhibition at […] (Staphylococcus aureus [22]) [%]	further results
COc1cc(Cc2cnc(N)nc2N)c2c(c1OC)OC(C1CC1)C=C2 (stereo not drawn)	0.015 (≈ 0.0423 µM)	0.03 (≈ 0.0846 µM)	71.9	0.12 (≈ 0.339 µM)	0.25 (≈ 0.705 µM)	100	98.7	69	0.5	100	38	2 (≈ 5.64 µM)	> 8	39.3	100	0.015 (≈ 0.0423 µM)	4 (≈ 11.3 µM)	74.9	99.3	92.3	inhibition at 0.015 µg/mL [3]: 77.6%; inhibition at 0.015 µg/mL (Enterococcus faecalis [14]): 57.7%; inhibition at 0.015 µg/mL (Staphylococcus aureus [15]): 0.3%; inhibition (INH) (Enterococcus faecalis [16]): 25.5%; inhibition (INH) [18]: 0%; inhibition at 0.03 µg/mL (Staphylococcus aureus [21]): 12.8%; inhibition at 0.015 µg/mL (Enterococcus faecium [23]): 36.3%; inhibition (INH) (Enterococcus faecium [24]): 33.7%; inhibition (INH) (Staphylococcus aureus [25]): 0.1%; inhibition at 4 µg/mL (Staphylococcus aureus [26]): 99.9%; inhibition at 0.015 µg/mL [27]: 0.5%
COc1cc(Cc2cnc(N)nc2N)cc(OC)c1OC [TRIMETHOPRIM]	0.25 (≈ 0.861 µM)	0.5 (≈ 1.72 µM)	67.7	1 (≈ 3.44 µM)	4 (≈ 13.8 µM)	99.5	97.8	29.7	0	92.9	36	32 (≈ 110 µM)	> 64	37.6	99.5	0.25 (≈ 0.861 µM)	> 64	38.9	8.6	5.7	inhibition at 16 µg/mL (Staphylococcus aureus [28]): 93.6%; inhibition at 64 µg/mL (Enterococcus faecium [29]): 60.7%; Activity (Staphylococcus aureus [30]): 1.3%; inhibition at 32 µg/mL [31]: 100%; Activity (Staphylococcus aureus [32]): 7.1%; Activity (Staphylococcus aureus [33]): 98.7%; inhibition at 32 µg/mL (Enterococcus faecalis [34]): 71%; inhibition at 64 µg/mL [35]: 100%; inhibition at 16 µg/mL (Staphylococcus aureus [36]): 98.7%; inhibition at 64 µg/mL (Enterococcus faecalis [37]): 72.9%; inhibition at 64 µg/mL (Staphylococcus aureus [38]): 98.7%; inhibition at 16 µg/mL [39]: 100%; inhibition at 16 µg/mL (Enterococcus faecium [40]): 47.2%; inhibition at 64 µg/mL [41]: 100%; inhibition at 64 µg/mL (Staphylococcus aureus [42]): 94.6%; Activity (Staphylococcus aureus [43]): 92.9%; inhibition at 4 µg/mL (Staphylococcus aureus [26]): 98.5%

Source: ChEMBL document CHEMBL1649441, “Potency and bactericidal activity of iclaprim against recent clinical gram-positive isolates” (2009)
